Results reported in ChEMBL document CHEMBL4706639, “Discovery of Novel Azetidine Amides as Potent Small-Molecule STAT3 Inhibitors” (J Med Chem, 2021).
≈ marks a conversion by molar mass, not a printed value. Blank lines part the entries; values can stand above or below the compound they belong to. Calls of active or inactive are those of the source. No cut-off for these calls is given here.

Legend:
MCF-10A = experiment: Cytotoxicity against human MCF-10A cells assessed as reduction in cell viability incubated for 72 hrs by CyQuant assay; assay type: cell-based
MDA-MB-468 [1] = experiment: Antiproliferative activity against human MDA-MB-468 cells harbouring STAT3 assessed as reduction in cell viability incubated for 72 hrs by CyQuant assay; assay type: functional, cell-based; conditions: MDA-MB-468, 72 h
[2] = target: T1, Signal transducer and activator of transcription 1 (Mus musculus) (UniProt P42225); experiment: Inhibition of oligonucleotide [32P]-labelled 5'-AGCITCATTTCCCGTAAATCCCTA probe binding to STAT1 homodimer in mouse NIH3T3 nuclear extract at 10 uM preincubated for 30 mins followed by hSIE probe addition by EMSA analysis
T1 sequence (whole entry): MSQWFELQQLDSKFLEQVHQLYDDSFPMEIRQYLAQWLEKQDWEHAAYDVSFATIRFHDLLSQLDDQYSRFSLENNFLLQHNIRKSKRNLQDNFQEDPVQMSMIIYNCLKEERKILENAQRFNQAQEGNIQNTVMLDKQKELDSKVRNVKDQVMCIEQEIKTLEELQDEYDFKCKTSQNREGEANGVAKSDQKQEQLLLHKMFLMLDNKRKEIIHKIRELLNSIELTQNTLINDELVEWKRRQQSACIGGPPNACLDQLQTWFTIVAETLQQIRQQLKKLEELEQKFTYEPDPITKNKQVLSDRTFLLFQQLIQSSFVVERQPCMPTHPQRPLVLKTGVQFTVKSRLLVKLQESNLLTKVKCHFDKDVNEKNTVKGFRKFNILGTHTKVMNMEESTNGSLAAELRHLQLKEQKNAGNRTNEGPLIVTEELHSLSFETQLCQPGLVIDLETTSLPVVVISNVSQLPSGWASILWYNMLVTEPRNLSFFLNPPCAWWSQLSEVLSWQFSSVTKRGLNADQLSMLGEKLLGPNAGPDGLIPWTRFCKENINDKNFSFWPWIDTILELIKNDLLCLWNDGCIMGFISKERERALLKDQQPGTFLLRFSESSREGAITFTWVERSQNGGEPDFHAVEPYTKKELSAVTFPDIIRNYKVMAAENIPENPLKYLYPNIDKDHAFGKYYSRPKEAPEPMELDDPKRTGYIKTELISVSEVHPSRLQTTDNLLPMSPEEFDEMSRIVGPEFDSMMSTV

NIH3T3 = experiment: Inhibition of oligonucleotide [32P]-labelled 5'-AGATTTCTAGGAATTCAA probe binding to STAT5 homodimer in mouse NIH3T3 nuclear extract at 10 uM preincubated for 30 mins followed by MGFe probe addition by EMSA analysis
[3] = target: Signal transducer and activator of transcription 3 (Homo sapiens) (UniProt P40763); experiment: Inhibition of oligonucleotide [32P]-labelled 5'-AGCITCATTTCCCGTAAATCCCTA hSIE probe binding to STAT3 in human MDA-MB-468 cell nuclear extract at 5 uM by EMSA analysis; conditions: time upper […], TDE = time-dependent effect
MDA-MB-231 [4] = experiment: Antiproliferative activity against human MDA-MB-231 cells assessed as reduction in cell viability incubated for 72 hrs by CyQuant assay; assay type: functional, cell-based; conditions: MDA-MB-231, 72 h
MCF7 [5] = experiment: Antiproliferative activity against human MCF7 cells assessed as reduction in cell viability incubated for 72 hrs by CyQuant assay; assay type: functional, cell-based; conditions: MCF7, 72 h
MCF7 [6] = experiment: Antiproliferative activity against human MCF7 cells assessed as reduction in cell viability at 2 uM incubated for 24 hrs by Trypan blue exclusion dye based phase contrast microscopic analysis; assay type: functional
How it was run: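 Cells in 6-well culture, untreated or treated once with 2 μM compound. Harvested every 24 h (up to 96 h) and counted as viable cells by trypan blue exclusion under phase-contrast microscopy. Counts plotted against duration of treatment.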

MDA-MB-231 [7] = experiment: Anticlonogenic activity against human MDA-MB-231 cells assessed as inhibition of colony formation upto 1 uM incubated for 4 hrs by crystal violet staining based assay; assay type: functional, cell-based; conditions: dose microM <=1, time 4.0 hrs
How it was run: (§1)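 MDA-MB-231 cells seeded as single-cell cultures (250 cells per well), treated once the next day with compound at 0–1 μM and grown until large colonies were visible. Colonies stained with crystal violet for 4 h and photographed. Three independent determinations.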

[8] = target: Signal transducer and activator of transcription 3 (Homo sapiens) (UniProt P40763); experiment: Inhibition of STAT3 in human MDA-MB-231 cells assessed as effect on JAK2 expression at 1 to 3 uM incubated for 3 to 24 hrs by immunoblotting analysis; assay type: cell-based; conditions: dose 1-3 µM, time lower 3.0 hrs, time upper […]
How it was run: (§2)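 MDA-MB-231 cells treated with 1 or 3 μM compound. Whole-cell lysates prepared in RIPA buffer and immunoblotted for EGFR, JAK2, Src, AKT and ERK1/2.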

[9] = target: Signal transducer and activator of transcription 3 (Homo sapiens) (UniProt P40763); experiment: Inhibition of STAT3 in human MDA-MB-231 cells assessed as inhibition of survivin expression at 1 to 3 uM incubated for 3 to 24 hrs by immunoblotting analysis; assay type: cell-based; conditions: dose 1-3 µM, time lower 3.0 hrs, time upper […]
How it was run: (§3)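 MDA-MB-231 cells treated with 1 or 3 μM compound for 3–24 h. Equal-protein whole-cell lysates (RIPA) immunoblotted for c-Myc, Bcl-2, VEGF, survivin and tubulin. Control is 0.05% DMSO-treated cells. Two to three independent determinations.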

[10] = target: Signal transducer and activator of transcription 3 (Homo sapiens) (UniProt P40763); experiment: Inhibition of STAT3 in human MDA-MB-231 cells assessed as inhibition of c-myc expression at 1 to 3 uM incubated for 3 to 24 hrs by immunoblotting analysis; assay type: cell-based; conditions: dose 1-3 µM, time lower 3.0 hrs, time upper […]; how it was run: as §3
[11] = Drug metabolism of compound in human liver microsomes assessed as hydroxy-acid metabolite formation; assay type: ADME, Microsome
[12] = target: Signal transducer and activator of transcription 3 (Homo sapiens) (UniProt P40763); experiment: Inhibition of STAT3 in human MDA-MB-231 cells assessed as effect on Akt expression at 1 to 3 uM incubated for 3 to 24 hrs by immunoblotting analysis; assay type: cell-based; conditions: dose 1-3 µM, time lower 3.0 hrs, time upper […]; how it was run: as §2
[13] = Aqueous solubility of compound in simulated intestinal fluid; assay type: physicochemical; conditions: simulated gi fluid
[14] = target: Signal transducer and activator of transcription 3 (Homo sapiens) (UniProt P40763); experiment: Inhibition of STAT3 in human MDA-MB-231 cells assessed as effect on Erk1/2 expression at 1 to 3 uM incubated for 3 to 24 hrs by immunoblotting analysis; assay type: cell-based; conditions: dose 1-3 µM, time lower 3.0 hrs, time upper […]; how it was run: as §2
[15] = target: Signal transducer and activator of transcription 3 (Homo sapiens) (UniProt P40763); experiment: Inhibition of STAT3 in human MDA-MB-231 cells assessed as induction of PARP cleavage at 1 to 3 uM incubated for 3 to 24 hrs by immunoblotting analysis; assay type: cell-based; conditions: dose 1-3 µM, time lower 3.0 hrs, time upper […]
How it was run: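 Equal-protein whole-cell lysates run on SDS-PAGE/Western and probed for full-length and cleaved PARP, pYSTAT3, STAT3 and tubulin. Control is 0.05% DMSO. Two independent determinations.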

[16] = target: Signal transducer and activator of transcription 3 (Homo sapiens) (UniProt P40763); experiment: Inhibition of STAT3 in human MDA-MB-231 cells assessed as inhibition of VEGF expression at 1 to 3 uM incubated for 3 to 24 hrs by immunoblotting analysis; assay type: cell-based; conditions: dose 1-3 µM, time lower 3.0 hrs, time upper […]; how it was run: as §3
[17] = target: Signal transducer and activator of transcription 3 (Homo sapiens) (UniProt P40763); experiment: Inhibition of STAT3 in human MDA-MB-231 cells assessed as effect on Src expression at 1 to 3 uM incubated for 3 to 24 hrs by immunoblotting analysis; assay type: cell-based; conditions: dose 1-3 µM, time lower 3.0 hrs, time upper […]; how it was run: as §2
[18] = Aqueous solubility of compound in simulated gastric fluid; assay type: physicochemical; conditions: simulated gi fluid
[19] = Drug metabolism of compound in human liver microsomes assessed as metabolite formation; assay type: ADME, Microsome
MDA-MB-231 [20] = experiment: Anticlonogenic activity against human MDA-MB-231 cells assessed as inhibition of colony formation at 0.5 uM incubated for 4 hrs by crystal violet staining based assay; assay type: functional, cell-based; how it was run: as §1
[21] = target: Signal transducer and activator of transcription 3 (Homo sapiens) (UniProt P40763); experiment: Inhibition of STAT3 in human MDA-MB-231 cells assessed as inhibition of Bcl-2 expression at 1 to 3 uM incubated for 3 to 24 hrs by immunoblotting analysis; assay type: cell-based; conditions: dose 1-3 µM, time lower 3.0 hrs, time upper […]; how it was run: as §3
[22] = target: Signal transducer and activator of transcription 3 (Homo sapiens) (UniProt P40763); experiment: Binding affinity to STAT3 (unknown origin) assessed as change in entropy by isothermal titration calorimetry
[23] = target: Signal transducer and activator of transcription 3 (Homo sapiens) (UniProt P40763); experiment: Inhibition of STAT3 in human MDA-MB-231 cells assessed as effect on EGFR expression at 1 to 3 uM incubated for 3 to 24 hrs by immunoblotting analysis; assay type: cell-based; conditions: dose 1-3 µM, time lower 3.0 hrs, time upper […]; how it was run: as §2
MDA-MB-468 [24] = experiment: Antiproliferative activity against human MDA-MB-468 cells harbouring STAT3 assessed as reduction in cell viability at upto 10 uM incubated for 72 hrs by CyQuant assay; assay type: functional, cell-based; conditions: dose microM <=10, time 72.0 hrs
MDA-MB-231 [25] = experiment: Antiproliferative activity against human MDA-MB-231 cells harbouring STAT3 assessed as reduction in cell viability at upto 10 uM incubated for 72 hrs by CyQuant assay; assay type: functional, cell-based; conditions: dose microM <=10, time 72.0 hrs
[26] = Inhibition of oligonucleotide [32P]-labelled 5'-AGATTTCTAGGAATTCAA probe binding to STAT5 homodimer in mouse NIH3T3 nuclear extract preincubated for 30 mins followed by MGFe probe addition by EMSA analysis
MDA-MB-231 [27] = experiment: Anticlonogenic activity against human MDA-MB-231 cells assessed as inhibition of colony formation at 0.5 to 1 uM incubated for 4 hrs by crystal violet staining based assay; assay type: functional, cell-based; conditions: dose 0.5-1 µM; how it was run: as §1
[28] = target: Signal transducer and activator of transcription 3 (Mus musculus, UniProt P42227); experiment: Inhibition of oligonucleotide [32P]-labelled 5'-AGCITCATTTCCCGTAAATCCCTA probe binding to STAT3 SH2 domain in mouse NIH3T3/v-Src nuclear extract preincubated for 30 mins followed by hSIE probe addition by EMSA analysis; assay type: subcellular, Nucleus
Sequence of Signal transducer and activator of transcription 3 (P42227 whole entry, the tested form may be a part): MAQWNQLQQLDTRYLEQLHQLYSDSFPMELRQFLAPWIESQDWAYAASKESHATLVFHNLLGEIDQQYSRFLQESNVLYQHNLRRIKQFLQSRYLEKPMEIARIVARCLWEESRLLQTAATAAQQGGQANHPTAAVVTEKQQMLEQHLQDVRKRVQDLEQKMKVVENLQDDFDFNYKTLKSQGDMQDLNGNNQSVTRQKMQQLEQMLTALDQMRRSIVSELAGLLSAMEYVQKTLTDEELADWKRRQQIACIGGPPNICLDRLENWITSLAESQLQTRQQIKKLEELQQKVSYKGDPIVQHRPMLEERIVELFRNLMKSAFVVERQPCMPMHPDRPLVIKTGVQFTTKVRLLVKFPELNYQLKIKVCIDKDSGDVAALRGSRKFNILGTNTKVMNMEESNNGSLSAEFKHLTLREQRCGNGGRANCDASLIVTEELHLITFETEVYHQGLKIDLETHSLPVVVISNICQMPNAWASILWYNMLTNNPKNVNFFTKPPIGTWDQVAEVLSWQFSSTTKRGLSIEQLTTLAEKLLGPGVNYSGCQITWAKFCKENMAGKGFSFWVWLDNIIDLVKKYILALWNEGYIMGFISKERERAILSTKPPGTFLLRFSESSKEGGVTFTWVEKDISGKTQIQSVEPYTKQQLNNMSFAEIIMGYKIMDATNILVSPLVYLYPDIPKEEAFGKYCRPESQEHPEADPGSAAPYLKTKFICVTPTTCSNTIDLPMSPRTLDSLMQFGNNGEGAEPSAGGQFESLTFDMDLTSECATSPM

Sequence of Signal transducer and activator of transcription 3 (Homo sapiens) (P40763 whole entry): as the sequence (P42227 whole entry, the tested form may be a part) above, with D760E counted along it

EC50 (MDA-MB-468 [1]): 1.8 µM | inhibition [2]: Active | inhibition (NIH3T3): Active | inhibition [3]: Tde | EC50 (MDA-MB-231 [4]): 1.8 µM | EC50 (MCF7 [5]): 3.8 µM
SMILES: CNC(=O)c1ccc(N(Cc2ccc(C3CCCCC3)cn2)C(=O)[C@H]2CCN2S(=O)(=O)c2c(F)c(F)c(F)c(F)c2F)cc1O
EC50 (MCF-10A): 4.6 µM | Activity (MCF7 [6]): inactive | inhibition (MDA-MB-231 [7]): inactive

inhibition [8]: Active | EC50 (MDA-MB-468 [1]): 1 µM | inhibition [10]: Active | Drug metabolism [11]: Metabolite_Detected | inhibition [12]: Active | solubility [13]: 200 µg/mL (≈ 315 µM) | inhibition [14]: Active | inhibition [3]: Tde | inhibition [15]: Active | inhibition [16]: Active | inhibition [17]: Active | solubility [18]: 116 µg/mL (≈ 183 µM) | Drug metabolism [19]: Metabolite_Detected | EC50 (MCF7 [5]): 4.6 µM | inhibition [21]: Active | -TdeltaS [22]: -2.84 kcal/mol | inhibition [23]: Active
SMILES: O=C1OCc2cc(N(Cc3ccc(C4CCCCC4)cn3)C(=O)[C@H]3CCN3S(=O)(=O)c3c(F)c(F)c(F)c(F)c3F)ccc21
EC50 (MCF-10A): 4.6 µM | inhibition [9]: Active | inhibition (MDA-MB-231 [20]): Active

IC50 [26]: 9.3 µM
SMILES: O=C(O)c1ccc(N(Cc2ccc(C3CCCCC3)cc2)C(=O)[C@H]2CCN2S(=O)(=O)c2c(F)c(F)c(F)c(F)c2F)cc1O
Activity (MDA-MB-468 [24]): inactive | Activity (MDA-MB-231 [25]): inactive

EC50 (MDA-MB-468 [1]): 1.6 µM | EC50 (MCF7 [5]): 5.7 µM | IC50 [28]: 7.5 µM
SMILES: COC(=O)c1ccc(N(Cc2cnc(C3CCCCC3)cn2)C(=O)[C@H]2CCN2S(=O)(=O)c2c(F)c(F)c(F)c(F)c2F)cc1O
EC50 (MCF-10A): 3.8 µM | inhibition (MDA-MB-231 [27]): Active
